The text below walks through data of ChEMBL document CHEMBL4219124, “Alleviating CYP and hERG liabilities by structure optimization of dihydrofuran-fused tricyclic benzo[d]imidazole series - Potent, selective and orally efficacious microsomal prostaglandin E synthase-1 (mPGES-1) inhibitors: Part-2” (Bioorg Med Chem Lett, 2018).

Molecules are shown by their SMILES.

Data set [1] can be described thus: Tmax in cynomolgus monkey at 10 mg/kg, po. The format is ADME, organism-based, Macaca fascicularis. Conditions: in vivo. Put shortly: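 Tmax from oral 10 mg/kg dosing. Rat: male Sprague-Dawley, 0.5% MC suspension, n = 3. Guinea pig: 20% NMP + 0.5% MC suspension, n = 3. Dog and monkey: 2.5 μL/mL Tween 80 + 0.5% MC suspension.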
A short description of data set [2]: Apparent volume of distribution in cynomolgus monkey at 1 mg/kg, iv. In kind it is ADME, organism-based, Macaca fascicularis. Conditions: in vivo, read-out: Vz. Put shortly: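 Intravenous dose of 1 mg/kg; clearance and Vz derived from the i.v. arm. Rat (male Sprague-Dawley) vehicle 20% NMP + 20% ethanol + 60% PEG 200, mean ± SD (n = 3). Dog vehicle 20% NMP + 20% EtOH + 10% PG + 50% PEG 200:water (3:2). Monkey vehicle 10% NMP + 10% ethanol + 10% PEG + 70% PEG200:water (3:2).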

Data set [3] is described as follows: Metabolic stability in rat liver microsomes assessed as parent compound remaining at 1 uM after 60 mins in presence of NADPH by LC-MS/MS analysis. The format is ADME, microsome. Conditions: read-out: Stability. In short, it runs like this: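 Compound incubated 60 min at 37 °C with human, rat or guinea pig liver microsomes; percent parent remaining, triplicates.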

Another data set has as its target CYP3A4 (Homo sapiens, UniProt P08684). In words: Inhibition of CYP3A4 in human liver microsomes at 10 uM after 20 mins in presence of NADPH by LC-MS/MS analysis. The format is ADME. Put shortly: (§1)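 Percent inhibition of each CYP isoform by test compound at 10 µM, compared with a no-inhibitor control. Run in triplicate.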
On the technique in general: Liver microsomes are vesicles of endoplasmic reticulum, rich in cytochrome P450 enzymes.

Data set [4] deals with Prostaglandin E synthase 2 (Homo sapiens) (UniProt Q9H7Z7). In words: Inhibition of mPGES2 in A23187-stimulated human THP1 cells assessed as decrease in PGE2 production at 10 uM using arachidonic acid as substrate relative to control. Put shortly: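 Selectivity panel against other prostanoid-pathway enzymes. % inhibition values are means of at least two experiments, each in duplicate.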

In data set [5] the target is T1, Prostaglandin E synthase (Canis lupus familiaris, UniProt A0SYQ0).
T1 sequence (A0SYQ0 whole entry): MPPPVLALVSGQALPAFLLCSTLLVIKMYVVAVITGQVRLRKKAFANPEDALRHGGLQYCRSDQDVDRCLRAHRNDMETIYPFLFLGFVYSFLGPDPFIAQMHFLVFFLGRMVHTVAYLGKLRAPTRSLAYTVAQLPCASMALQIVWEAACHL
Nature of the data set: Inhibition of mPGES1 in dog whole blood assessed as reduction in LPS-induced PGE2 production measured after 20 to 24 hrs. Put shortly: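 Dog whole blood stimulated with LPS. […] At least two experiments, each in duplicate; run by an external contract lab.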

Data set [6] addresses T2, Prostaglandin E synthase (Homo sapiens, UniProt O14684).
T2 sequence (O14684 whole entry): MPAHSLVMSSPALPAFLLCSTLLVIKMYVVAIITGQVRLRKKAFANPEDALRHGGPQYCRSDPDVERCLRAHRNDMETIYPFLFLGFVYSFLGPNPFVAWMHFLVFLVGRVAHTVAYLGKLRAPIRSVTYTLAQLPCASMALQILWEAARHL
In words: Inhibition of recombinant human mPGES1 expressed in CHO cells assessed as reduction in PGE2 production using PGH2 as substrate incubated for 10 mins followed by substrate addition measured for 1 min. The format is cell-based.

Data set [7] can be described thus: Ratio of drug uptake in brain to plasma of Dunkin-Hartley guinea pig at 10 mg/kg, po. The settings on record: for Kp: Dunkin-Hartley, brain/plasma, read-out: BPR. In kind it is ADME, organism-based, Cavia porcellus.
Data set [8] can be described thus: Protein binding in guinea pig plasma at 10 uM after 5 hrs by equilibrium dialysis based LC-MS/MS analysis. The settings on record: read-out: PPB (converted). The format is ADME, cell-free, Cavia porcellus. In short, it runs like this:
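Equilibrium dialysis at 10 μM compound; result expressed as percent bound.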

The target of another data set is T3, CYP1A2 (Homo sapiens, UniProt P05177).
T3 sequence (P05177 whole entry): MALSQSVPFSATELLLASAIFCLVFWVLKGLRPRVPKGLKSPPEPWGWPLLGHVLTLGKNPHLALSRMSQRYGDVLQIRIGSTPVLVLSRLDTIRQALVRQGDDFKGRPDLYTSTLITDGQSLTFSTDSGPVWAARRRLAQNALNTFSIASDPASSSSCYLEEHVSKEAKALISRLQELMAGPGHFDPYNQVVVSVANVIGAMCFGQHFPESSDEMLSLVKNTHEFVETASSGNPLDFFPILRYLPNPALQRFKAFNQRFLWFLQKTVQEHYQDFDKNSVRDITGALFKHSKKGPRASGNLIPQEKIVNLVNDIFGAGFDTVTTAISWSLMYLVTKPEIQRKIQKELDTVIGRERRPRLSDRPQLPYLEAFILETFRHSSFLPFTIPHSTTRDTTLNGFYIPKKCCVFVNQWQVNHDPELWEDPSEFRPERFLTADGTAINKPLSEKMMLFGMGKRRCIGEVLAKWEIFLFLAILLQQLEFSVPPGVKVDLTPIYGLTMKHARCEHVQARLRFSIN
In words: Inhibition of CYP1A2 in human liver microsomes at 10 uM after 20 mins in presence of NADPH by LC-MS/MS analysis. The format is ADME. In short, it runs like this:
as §1

Data set [9] in a line: Inhibition of guinea pig mPGES1 expressed in CHO cells assessed as reduction in PGE2 production using PGH2 as substrate incubated for 10 mins followed by substrate addition measured for 1 min. The arrangement: species or system Cavia porcellus. Put shortly: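 Guinea pig mPGES-1 enzyme assay, run the same way as the human enzyme assay. IC50 for inhibition of PGE2 formation, read from curves built on at least two experiments, each in duplicate.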

The target of data set [10] is T4, Prostacyclin synthase (Homo sapiens) (UniProt Q16647).
T4 sequence (whole entry): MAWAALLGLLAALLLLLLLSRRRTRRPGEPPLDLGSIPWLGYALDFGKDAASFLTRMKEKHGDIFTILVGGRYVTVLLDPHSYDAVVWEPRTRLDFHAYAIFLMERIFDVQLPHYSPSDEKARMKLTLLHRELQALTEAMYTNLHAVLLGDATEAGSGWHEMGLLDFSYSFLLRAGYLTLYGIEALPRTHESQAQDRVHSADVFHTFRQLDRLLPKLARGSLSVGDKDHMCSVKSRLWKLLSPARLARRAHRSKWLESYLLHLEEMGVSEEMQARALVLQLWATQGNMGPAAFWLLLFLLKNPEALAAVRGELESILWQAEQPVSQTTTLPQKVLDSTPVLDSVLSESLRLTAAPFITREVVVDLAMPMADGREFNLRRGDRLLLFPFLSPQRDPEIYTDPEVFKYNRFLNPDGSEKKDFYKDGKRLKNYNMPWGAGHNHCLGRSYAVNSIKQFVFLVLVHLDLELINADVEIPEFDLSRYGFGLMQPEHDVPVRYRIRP
Nature of the data set: Inhibition of recombinant human PGIS expressed in CHO cells at 10 uM relative to control. The format is cell-based.

Data set [11] is described as follows: Inhibition of recombinant human COX2 assessed as decrease in PGE2 production at 10 uM using arachidonic acid as substrate preincubated for 15 mins prior to substrate addition for 5 mins relative to control. Conditions: recombinant COX2, probe arachidonic acid.

Chain of Prostaglandin E synthase 2 (Homo sapiens) (Q9H7Z7 whole entry): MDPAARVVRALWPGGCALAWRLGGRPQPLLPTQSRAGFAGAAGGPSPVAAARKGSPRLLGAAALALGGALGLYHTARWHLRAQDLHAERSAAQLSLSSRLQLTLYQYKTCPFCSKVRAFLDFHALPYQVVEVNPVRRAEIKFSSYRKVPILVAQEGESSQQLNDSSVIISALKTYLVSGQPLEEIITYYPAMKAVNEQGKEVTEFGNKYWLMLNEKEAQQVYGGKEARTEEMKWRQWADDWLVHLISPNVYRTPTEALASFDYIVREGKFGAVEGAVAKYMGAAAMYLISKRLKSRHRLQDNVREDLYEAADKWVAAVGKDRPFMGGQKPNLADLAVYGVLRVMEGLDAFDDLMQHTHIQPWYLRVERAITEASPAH
Chain of CYP3A4 (P08684 whole entry, canonical isoform): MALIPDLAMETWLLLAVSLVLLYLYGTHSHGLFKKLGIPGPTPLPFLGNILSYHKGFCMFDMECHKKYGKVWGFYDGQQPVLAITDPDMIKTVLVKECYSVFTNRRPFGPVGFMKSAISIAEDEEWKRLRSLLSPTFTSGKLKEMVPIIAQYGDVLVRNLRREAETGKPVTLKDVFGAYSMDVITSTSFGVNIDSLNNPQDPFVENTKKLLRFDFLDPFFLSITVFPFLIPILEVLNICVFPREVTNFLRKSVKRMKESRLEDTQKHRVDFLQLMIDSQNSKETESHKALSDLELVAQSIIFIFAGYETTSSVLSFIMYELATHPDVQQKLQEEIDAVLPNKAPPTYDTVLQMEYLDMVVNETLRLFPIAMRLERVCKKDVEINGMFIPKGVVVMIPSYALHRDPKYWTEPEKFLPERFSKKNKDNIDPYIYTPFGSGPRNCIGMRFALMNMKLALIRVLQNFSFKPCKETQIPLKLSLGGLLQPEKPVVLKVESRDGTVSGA

What is called Tmax is the time at which the peak concentration occurs. For orientation: inhibition means the relative decrease from the control value, in per cent. In general, IC50 refers to the concentration needed to halve the response being measured. In the case of `Cc1cccc(Cl)c1Nc1nc2cc(C(=O)Nc3cc(C(F)(F)F)ccc3F)c3c(c2[nH]1)CC(C)(C)O3`, in data set [1], the Tmax was 12 h. In addition, the Vd in data set [2] was 2.1 L/kg. For the same compound, in [3], the remaining at 1 h, 1 µM came out at 97%. The inhibition at 20 min, 10 µM at CYP3A4 was -4%; on CYP1A2, 24%. The values for the inhibition in [4] and in data set [10] were 23.5% and 7.5%, respectively. For the same compound, the results for the concentration for half-maximal inhibition (IC50) (at Prostaglandin E synthase [5]; on Prostaglandin E synthase [6]; in data set [9]) were 3030 nM, 3.3 nM and 19 nM, respectively. Further, the BPR entry in data set [7] (brain, BLD = below limit of detection) is “Bld”. Besides, the fraction unbound at 5 h, 10 µM in data set [8] is 0.0004. Further, in data set [11], the inhibition at 5 min, 10 µM was found to be 31%.
With `CC1(C)Cc2c(c(C(=O)Nc3ccc(C(F)(F)F)cn3)cc3nc(Nc4c(Cl)cccc4Cl)[nH]c23)O1`, the Tmax in [1] was 6 h. In addition, in [2], the Vd was 4.1 L/kg. For the same compound, the remaining at 1 h, 1 µM in data set [3] stood at 88%. In addition, the inhibition at 20 min, 10 µM on CYP3A4 stood at 40%; on CYP1A2, 4%. Besides, the figures for the inhibition in data set [4] and in data set [10] were 7.8% and 4.3%, respectively. Moreover, the values for the half-maximal inhibitory concentration (IC50) (on Prostaglandin E synthase [5]; on Prostaglandin E synthase [6]; in data set [9]) were 3540 nM, 8.4 nM and 12 nM, respectively. Further, the Kp in data set [7] came out at 0.58. Further, the fraction unbound at 5 h, 10 µM in data set [8] was 0.0016. In addition, the inhibition at 5 min, 10 µM in data set [11] came out at 35.9%.
As for `Cc1cccc(Cl)c1Nc1nc2cc(C(=O)Nc3cc(C(F)F)ccc3F)c3c(c2[nH]1)CC(C)(C)O3`, the remaining at 1 h, 1 µM in data set [3] stood at 87%. The values for the inhibition at 20 min, 10 µM at CYP3A4 and on CYP1A2 were 16% and 28%, respectively. Besides, the inhibition was determined as 3.8% in [4] and 20.1% in [10]. For the same compound, the values for the half-inhibitory concentration (IC50) (at Prostaglandin E synthase [6]; in data set [9]) were 10 nM and 46 nM, respectively. In [8], the fraction unbound at 5 h, 10 µM was 0.0158. In addition, the inhibition at 5 min, 10 µM in data set [11] worked out at 43.2%.
As for `Cn1c(Nc2c(F)cccc2Cl)nc2cc(C(=O)Nc3cccc(C(F)(F)F)c3)c3c(c21)CC(C)(C)O3`, in data set [3], the remaining at 1 h, 1 µM is 89%. Moreover, the results for the inhibition at 20 min, 10 µM at CYP3A4 and at CYP1A2 were 8% and 5%, respectively. For the same compound, the inhibition in [4] worked out at 7.9%; in [10], 3.9%. The values for the IC50 (at Prostaglandin E synthase [6]; in data set [9]) were 5.7 nM and 4.3 nM, respectively. Besides, in data set [8], the fraction unbound at 5 h, 10 µM was 0.0028. The inhibition at 5 min, 10 µM in data set [11] stood at 6.5%.
For the compound `CC1(C)Cc2c(c(C(=O)Nc3cc(C(F)(F)F)ccc3F)cc3nc(Nc4c(F)cccc4Cl)[nH]c23)O1`, the remaining at 1 h, 1 µM in data set [3] was 96%. Further, the inhibition at 20 min, 10 µM came out at 2% at CYP3A4 and 22% at CYP1A2. The inhibition in data set [4] turned out to be 13.5%; in [10], 5.6%. Further, the IC50 on Prostaglandin E synthase [6] was determined as 3 nM; in [9], 14 nM. Also, the fraction unbound at 5 h, 10 µM in data set [8] is 0.0035. Moreover, in [11], the inhibition at 5 min, 10 µM is 28.7%.
`CC1(C)Cc2c(c(C(=O)Nc3ccc(F)c(C(F)(F)F)c3)cc3nc(Nc4c(F)cccc4Cl)[nH]c23)O1`: in [1], the Tmax was 24 h. Besides, the Vd in [2] worked out at 1.83 L/kg. For the same compound, the remaining at 1 h, 1 µM in [3] came out at 91%. Moreover, the inhibition at 20 min, 10 µM was 46% at CYP3A4 and -6% on CYP1A2. Moreover, the values for the inhibition in data set [4] and in data set [10] were 11.6% and 2.5%, respectively. Also, the half-inhibitory concentration (IC50) at Prostaglandin E synthase [5] amounted to 6220 nM; on Prostaglandin E synthase [6], 5 nM; in data set [9], 24 nM. Also, the Kp in data set [7] is 0.44. Moreover, in [8], the fraction unbound at 5 h, 10 µM is 0.0136. In data set [11], the inhibition at 5 min, 10 µM came out at 23.1%.
